Legend:
B6C3F1 mice = test: Organ and body weights after 28-day dermal exposure; type: in vivo; settings: 28 days
How it was run: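 Female B6C3F1 mice (5/group) were treated topically on both ears (25 μl/ear) with acetone or 1.25, 2.5, 5% w/v test compound once daily for 28 days. They were weighed at necropsy about 24 h after the last dose. Liver, spleen, kidneys and thymus were cleaned of connective tissue and weighed. Organ weights were reported relative to body weight and uncorrected; dose trend was tested.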

dLN cells = test: Draining lymph node; type: in vivo, B6C3F1 mice; settings: 28 days
How it was run: (§1)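 Female B6C3F1 mice (5/group) received 25 μl/ear of acetone vehicle or 1.25, 2.5 or 5% w/v test compound on the dorsal surface of each ear, once daily for 28 days. They were euthanized about 24 h later. Single-cell suspensions were made from both auricular dLNs, half a spleen or one ear pinna. Cells were Fc-blocked (anti-CD16/32), stained with surface antibody cocktails and acquired on an LSR II, with FMO gating controls.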

spleen cells = test: Spleen immune phenotyping by flow cytometry; type: in vivo, B6C3F1 mice; settings: 28 days; for Spleen B-cells frequency / Spleen B-cells number / Spleen CD4+ frequency / Spleen CD4+ number / Spleen CD8+ frequency / Spleen CD8+ number / Spleen CD11b + Ly6C+ frequency / Spleen CD11b + Ly6C+ number / Spleen CD11b + Ly6C- frequency / Spleen CD11b + Ly6C- number / Spleen CD11b+ frequency / Spleen CD11b+ number / Spleen CD86 B-cells / Spleen CD86 DCs / Spleen Cellularity / Spleen Dendritic Cells frequency / Spleen Dendritic Cells number / Spleen MHCII B-cells / Spleen MHCII DCs / Spleen NK frequency / Spleen NK number / Spleen Neutrophils frequency / Spleen Neutrophils number: mean ± SE
How it was run: as §1

IgM response to SRBC = test: Spleen IgM response to SRBC; type: in vivo, B6C3F1 mice; settings: 10 days
How it was run: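 B6C3F1 mice, 5/group, dosed topically on dorsal surface of each ear (25 μl/ear) with acetone vehicle or test compound at 0.625, 1.25, 2.5% w/v once daily for 10 consecutive days. SRBC 7.5 × 10^7 i.v. given 4 days before CO2 euthanasia. Spleen cells plated at 1:30 and 1:120 in agar/DEAE-dextran with SRBC and guinea pig complement, 3 h at 37 °C. Plaques counted per 10^6 cells and per spleen. Mean ± SE.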

NK cell function = test: NK assay; type: in vivo, mice; settings: any effector to target ratios

## O=S(=O)(O)C(F)(F)C(F)(F)C(F)(F)C(F)(F)C(F)(F)C(F)(F)F [PFHxS, Perfluorohexane sulfonic acid]
B6C3F1 mice; 1.25% PFHxS dermal
  Liver weight (% of body weight) increase vs. vehicle-treated mice: 162%
  Spleen weight (% of body) decrease: 25%
B6C3F1 mice; 1.25, 2.5, 5% PFHxS dermal
  Mass of kidneys not corrected for body weight: significant decreases
  Mass of liver not corrected for body weight: significant increases
  Mass of spleen not corrected for body weight: significant decreases
  Mass of thymus not corrected for body weight: significant decreases
B6C3F1 mice; 1.25-5% PFHxS dermal
  Kidney weight (as % of body weight): No change
B6C3F1 mice; 2.5% PFHxS dermal
  Liver weight (% of body weight) increase vs. vehicle-treated mice: 172%
  Spleen weight (% of body) decrease: 37%
  Thymus weight (% of body) decrease: 44%
B6C3F1 mice; 5% PFHxS dermal
  Body weight decrease: 14%
  Liver weight (% of body weight) increase vs. vehicle-treated mice: 205%
  Spleen weight (% of body) decrease: 38%
  Thymus weight (% of body) decrease: 47%
dLN cells; 1.25%, 2.5%, and 5% PFHxS
  dLN CD4+ T cell number: significant decrease
dLN cells; 2.5%, 5% PFHxS
  dLN CD8+ T cell frequency: increase
  dLN eosinophil frequency and number: increase
dLN cells; 5% PFHxS
  dLN mean fluorescence intensity of CD86 on B cells: increase
  dLN mean fluorescence intensity of MHCII on B cells: increase
  dLN total DC number: increase
Spleen cells; 1.25% PFHxS
  Spleen B-cells frequency: 31.48 ± 0.59%
  Spleen B-cells number: 2.50 ± 0.38 x 10^7
  Spleen CD4+ frequency: 24.60 ± 0.70%
  Spleen CD4+ number: 1.95 ± 0.30 x 10^7
  Spleen CD8+ frequency: 15.12 ± 0.73%
  Spleen CD8+ number: 11.70 ± 1.45 x 10^6
  Spleen CD11b + Ly6C+ frequency: 1.11 ± 0.09%
  Spleen CD11b + Ly6C+ number: 9.05 ± 1.59 x 10^5
  Spleen CD11b + Ly6C- frequency: 2.63 ± 0.16 %
  Spleen CD11b + Ly6C- number: 21.00 ± 3.46 x 10^5
  Spleen CD11b+ frequency: 3.90 ± 0.21%
  Spleen CD11b+ number: 3.13 ± 0.51 x 10^6
  Spleen CD86 B-cells: 341.20 ± 16.00 MFI
  Spleen CD86 DCs: 1733.80 ± 46.13 MFI
  Spleen Cellularity: 7.91 ± 1.16 x 10^7
  Spleen Dendritic Cells frequency: 3.33 ± 0.32%
  Spleen Dendritic Cells number: 2.70 ± 0.48 x 10^6
  Spleen MHCII B-cells: 1334.60 ± 89.70 MFI
  Spleen MHCII DCs: 4141.40 ± 112.06 MFI
  Spleen NK frequency: 2.52 ± 0.17%
  Spleen NK number: 20.00 ± 3.26 x 10^5
  Spleen Neutrophils frequency: 1.76 ± 0.14%
  Spleen Neutrophils number: 14.00 ± 2.38 x 10^5
Spleen cells; 1.25%, 2.5%, 5% PFHxS
  Spleen eosinophils frequency and number: decrease
Spleen cells; 2.5% PFHxS
  Spleen B-cells frequency: 32.48 ± 0.37%
  Spleen B-cells number: 1.62 ± 0.19 x 10^7
  Spleen CD4+ frequency: 26.26 ± 0.79 %
  Spleen CD4+ number: 1.30 ± 0.13 x 10^7
  Spleen CD8+ frequency: 16.74 ± 0.56 %
  Spleen CD8+ number: 8.25 ± 0.73 x 10^6
  Spleen CD11b + Ly6C+ frequency: 0.72 ± 0.11 %
  Spleen CD11b + Ly6C+ number: 3.77 ± 0.85 x 10^5
  Spleen CD11b + Ly6C- frequency: 2.21 ± 0.13 %
  Spleen CD11b + Ly6C- number: 11.20 ± 1.52 x 10^5
  Spleen CD11b+ frequency: 3.07 ± 0.21 %
  Spleen CD11b+ number: 1.56 ± 0.24 x 10^6
  Spleen CD86 B-cells: 280.80 ± 10.49 MFI
  Spleen CD86 DCs: 1677.40 ± 60.65 MFI
  Spleen Cellularity: 4.99 ± 0.55 x 10^7
  Spleen Dendritic Cells frequency: 3.36 ± 0.48%
  Spleen Dendritic Cells number: 1.71 ± 0.33 x 10^6
  Spleen MHCII B-cells: 1235.60 ± 111.64 MFI
  Spleen MHCII DCs: 4003.00 ± 145.61 MFI
  Spleen NK frequency: 2.19 ± 0.06 %
  Spleen NK number: 10.90 ± 1.04 x 10^5
  Spleen Neutrophils frequency: 1.69 ± 0.21%
  Spleen Neutrophils number: 8.87 ± 2.15 x 10^5
Spleen cells; 5% PFHxS
  Spleen B-cells frequency: 30.06 ± 0.55 %
  Spleen B-cells number: 1.11 ± 0.15 x 10^7
  Spleen CD4+ frequency: 26.90 ± 0.70 %
  Spleen CD4+ number: 0.99 ± 0.12 x 10^7
  Spleen CD8+ frequency: 18.12 ± 0.59 %
  Spleen CD8+ number: 6.58 ± 0.73 x 10^6
  Spleen CD11b + Ly6C+ frequency: 0.68 ± 0.13 %
  Spleen CD11b + Ly6C+ number: 2.52 ± 0.56 x 10^5
  Spleen CD11b + Ly6C- frequency: 1.69 ± 0.13 %
  Spleen CD11b + Ly6C- number: 6.28 ± 0.91 x 10^5
  Spleen CD11b+ frequency: 2.49 ± 0.24 %
  Spleen CD11b+ number: 0.93 ± 0.15 x 10^6
  Spleen CD86 B-cells: 302.60 ± 14.79 MFI
  Spleen CD86 DCs: 1754.60 ± 67.69 MFI
  Spleen Cellularity: 3.68 ± 0.45 x 10^7
  Spleen Dendritic Cells frequency: 3.34 ± 0.31%
  Spleen Dendritic Cells number: 1.26 ± 0.20 x 10^6
  Spleen MHCII B-cells: 1093.20 ± 94.51 MFI
  Spleen MHCII DCs: 3854.60 ± 88.79 MFI
  Spleen NK frequency: 1.71 ± 0.17 %
  Spleen NK number: 6.35 ± 0.96 x 10^5
  Spleen Neutrophils frequency: 2.51 ± 0.34 %
  Spleen Neutrophils number: 9.14 ± 1.54 x 10^5
IgM response to SRBC; 1.25% PFHxS dermal
  Decrease in specific IgM activity against SRBC (PFC/10^6 cells) vs vehicle: 50.7%
  Decrease in total IgM activity against SRBC (PFC/spleen) vs vehicle: 57.9%
IgM response to SRBC; 2.5% PFHxS dermal
  Decrease in specific IgM activity against SRBC (PFC/10^6 cells) vs vehicle: 49.9%
  Decrease in total IgM activity against SRBC (PFC/spleen) vs vehicle: 60.3%
NK cell function
  NK cell function: No significant decreases

— PMC11406440 (Food and chemical toxicology : an international journal …, 2024)
